ChEMBL document CHEMBL1135697, “Formaldehyde-induced DNA cross-link of indolizino[1,2-b]quinolines derived from the A-D rings of camptothecin” (J Med Chem, 2002)

Tests used:
Format in all cases: functional
Bos taurus [1] = species on record: Bos taurus; test: Variation in melting temperature performed in BPE buffer at pH 7.1,using 10 uM drug and 20 uM calf thymus DNA (CT)
How it was run: (§1)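 UV melting is monitored at 260 nm with a 1 °C/min heating ramp. BPE buffer is 6 mM Na2HPO4, 2 mM NaH2PO4 and 1 mM EDTA, pH 7.1. DNA is calf thymus or poly(dAdT)2 at 20 μM. ΔTm = Tm(complex) − Tm(DNA alone).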

Bos taurus [2] = species on record: Bos taurus; test: Variation in melting temperature performed in BPE buffer at pH 7.1,using 10 uM drug and 20 uM calf thymus poly (dAT); how it was run: as §1
Bos taurus [3] = species on record: Bos taurus; test: Absorption spectral changes upon addition of 200 uM calf thymus DNA to drug solution at 20 uM in 1 mM Na cacodylate buffer at pH 7.0
How it was run: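 Read-out is UV-visible absorption of the drug before and after DNA addition. Hypochromism (H) and bathochromic shift (Δλ) are reported.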

Calf thymus DNA [4] = test: Binding constant to reduce by 50% the fluorescence of ethidium bromide bound to calf thymus DNA; No displacement of DNA-bound ethidium bromide at 50 uM; conditions: Bos taurus
How it was run: (§2)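 Competitive fluorometric displacement of ethidium bromide prebound to calf thymus DNA. The drug level that cuts ethidium fluorescence by 50% is found, and the binding constant is calculated from it.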

Calf thymus DNA [5] = test: Binding constant to reduce by 50% the fluorescence of ethidium bromide bound to calf thymus DNA; conditions: Bos taurus; how it was run: as §2

| SMILES | ΔTm (Bos taurus [1]) [°C] | ΔTm (Bos taurus [2]) [°C] | Bathochromic shift (Bos taurus [3]) [nm] | Hypochromic shift (Bos taurus [3]) [%] | K app x10e6 (Calf thymus DNA [4]) | K app x10e6 (Calf thymus DNA [5]) [M⁻¹] |
| --- | --- | --- | --- | --- | --- | --- |
| Cc1cc2n(c(=O)c1CN)Cc1cc3ccccc3nc1-2 | 1.9 | 3 | 8 | 33.1 | No displacement of DNA-bound ethidium bromide at 50 uM |  |
| Cc1cc2n(c(=O)c1C(N)=O)Cc1cc3ccc(OCCN4CCCCC4)cc3nc1-2 | 4.6 | 12.8 | 8 | 35.8 |  | 0.2 |
| Cc1cc2n(c(=O)c1CN)Cc1cc3ccc(OCCN4CCCCC4)cc3nc1-2 | 19.4 | 28.6 | 11 | 38.6 |  | 8.4 |
| Cc1cc2n(c(=O)c1C(N)=O)Cc1cc3ccccc3nc1-2 | 0 | 0 | 0 | 2.7 | No displacement of DNA-bound ethidium bromide at 50 uM |  |
| Cc1cc2n(c(=O)c1CN)Cc1cc3cc(OCCN4CCCCC4)ccc3nc1-2 | 13.6 | 19.8 | 9 | 35.3 |  | 2.5 |
| Cc1cc2n(c(=O)c1C(N)=O)Cc1cc3cc(OCCN4CCCCC4)ccc3nc1-2 | 1.2 | 5.8 | 9 | 33 |  | 0.29 |
